Test results reported in ChEMBL document CHEMBL1122024, “Quantitative structure-inhibitory activity relationships of phenols and fatty acids for Bacillus subtilis spore germination” (J Med Chem, 1982).

Assays:
[1] = system: Bacillus subtilis; assay type: functional
[2] = system: Bacillus subtilis; assay: microbe, parasite or virus in culture; assay type: functional, organism-based; conditions: read-out: I50
[3] = physchem; conditions: octanol/water, pH 7.2
[4] = physchem; conditions: octanol/water
[5] = physchem
[6] = system: Bacillus subtilis; assay: Inhibitory activity on germination of Bacillus subtilis PCI219 spores was determined; No inhibition at 2.5e-3M; assay type: functional, organism-based
Procedure, shortened: (§1)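 Unheated B. subtilis PCI219 spores (about 2.2×10^8 cells per mL) were incubated with the test compound in 0.1 mM L-alanine germinant and 0.05 M phosphate buffer, pH 7.2, at 37 °C. Germination was followed as the decrease in absorbance at 650 nm. The rate was taken as the slope of the steepest linear portion and compared with an inhibitor-free control.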

[7] = system: Bacillus subtilis; assay: Inhibitory activity on germination of Bacillus subtilis PCI219 spores was determined at 2 x 10E-4 M; assay type: functional
Procedure, shortened: as §1

[8] = system: Bacillus subtilis; assay: Inhibitory activity on germination of Bacillus subtilis PCI219 spores was determined; No inhibition at 5*10e-2 M; assay type: functional, organism-based
Procedure, shortened: as §1

| SMILES | Log 1/I50 [1] | IC50 [2] [µM] | logD [3] | logP [4] | pKa [5] | I50 [6] | inhibition at 200 µM [7] [%] | I50 [8] |
| --- | --- | --- | --- | --- | --- | --- | --- | --- |
| CCc1ccc(O)cc1 | 2.8 1/M | 1600 | 2.26 | 2.26 | 10 |  |  |  |
| NC(Cc1ccc(O)cc1)C(=O)O (stereo not given) |  |  |  |  |  | No inhibition |  |  |
| CC(C)Cc1ccc(O)cc1 | 3.52 1/M | 302 | 3.4 | 3.4 | 10.2 |  |  |  |
| CC(C)(C)c1ccccc1O | 4.46 1/M | 34.5 |  |  | 11.3 |  |  |  |
| O=Cc1ccccc1O | 2.42 1/M | 3780 |  |  | 8.3 |  |  |  |
| Cc1cc(C)c(O)c(C)c1 | 2.85 1/M | 1400 | 2.86 | 2.86 | 10.9 |  |  |  |
| CC(C)(C)c1ccc(O)cc1 |  | 302 |  |  |  |  |  |  |
| CC(C)c1ccc(O)cc1 | 3.17 1/M | 674 | 2.86 | 2.86 | 10.1 |  |  |  |
| CC(C)c1ccccc1O | 3.57 1/M | 268 | 2.88 | 2.88 | 10.4 |  |  |  |
| Oc1c(Cl)cc(Cl)cc1Cl |  | 130 |  |  |  |  |  |  |
| Oc1c(Cl)cc(Cl)c(Cl)c1Cl | 3.57 1/M | 269 | 2.59 | 4.1 | 5.7 |  |  |  |
| CCc1ccccc1O | 3.31 1/M | 493 | 2.47 | 2.47 | 10.2 |  |  |  |
| CC(C)Cc1ccccc1O | 3.62 1/M | 242 | 3.27 | 3.27 | 10.5 |  |  |  |
| Oc1ccc(Br)cc1 |  | 717 |  |  |  |  |  |  |
| Oc1ccc(-c2ccccc2)cc1 | 3.89 1/M | 129 | 3.2 | 3.2 | 9.5 |  |  |  |
| Oc1ccc(Cl)cc1Cl [2,4-DICHLOROPHENOL] | 3.62 1/M | 242 | 3.06 | 3.14 |  |  |  |  |
| Oc1ccccc1Cl [2-CHLOROPHENOL] | 3.25 1/M | 562 | 2.13 |  | 8.5 |  |  |  |
| Oc1ccccc1-c1ccccc1 [2-PHENYLPHENOL] | 3.55 1/M | 280 | 3.09 | 3.09 | 9.9 |  |  |  |
| Nc1cccc(O)c1 [3-AMINOPHENOL] | 1.35 1/M | 44700 | 0.16 | 0.16 | 9.9 |  |  |  |
| O=Cc1ccc(O)cc1 [4-HYDROXYBENZALDEHYDE] | 1.7 1/M | 20000 | 1.22 | 1.37 | 7.6 |  |  |  |
| CCCCCCCCCC(=O)O [DECANOIC ACID] | 2.22 1/M | 6030 | 1.62 | 3.92 |  |  |  |  |
| CCCCCCCCCCCC(=O)O [DODECANOATE] | 2.7 1/M | 1980 | 2.62 | 4.92 | 4.9 |  |  |  |
| COc1ccccc1O [GUAIACOL] | 2.2 1/M | 6310 | 1.33 | 1.33 | 9.9 |  |  |  |
| CCCCCCC(=O)O [HEPTANOATE] | 0.82 1/M | 151000 | 0.12 | 2.42 | 4.9 |  |  |  |
| Oc1c(Cl)cc(Cl)c(Cl)c1Cc1c(O)c(Cl)cc(Cl)c1Cl [HEXACHLOROPHENE] | 3.7 1/M | 198 | 5.54 | 7.54 | 5 |  |  |  |
| CCCCC/C=C\C/C=C\CCCCCCCC(=O)O [LINOLEIC ACID] |  |  |  |  |  |  | 34.6 |  |

| SMILES | Log 1/I50 [1] | IC50 [2] [µM] | logD [3] | logP [4] | pKa [5] | I50 [6] | inhibition at 200 µM [7] [%] | I50 [8] |
| --- | --- | --- | --- | --- | --- | --- | --- | --- |
| CC/C=C\C/C=C\C/C=C\CCCCCCCC(=O)O [LINOLENIC ACID] |  |  |  |  |  |  | 32 |  |
| Cc1cccc(O)c1 [METACRESOL] | 2.7 1/M | 2010 | 1.97 | 1.97 | 10.1 |  |  |  |
| COC(=O)c1ccccc1O [METHYL SALICYLATE] | 3 1/M | 1030 | 2.46 | 2.46 | 10.2 |  |  |  |
| COC(=O)c1ccc(O)cc1 [METHYLPARABEN] | 2.7 1/M | 2010 |  |  |  |  |  |  |
| CCCCCCCCCCCCCC(=O)O [MYRISTIC ACID] |  |  |  |  |  |  | 21 |  |
| O=[N+]([O-])c1ccccc1O [NITROPHENOLATE] | 2.5 1/M | 3150 | 1.47 | 1.77 | 7.2 |  |  |  |
| CCCCCCCCC(=O)O [NONANOATE] | 2.05 1/M | 8900 | 1.12 | 3.42 | 4.9 |  |  |  |
| CCCCCCCC(=O)O [OCTANOIC ACID] | 1.27 1/M | 53500 | 0.62 | 2.92 |  |  |  |  |
| CCCCCCCC/C=C\CCCCCCCC(=O)O [OLEIC ACID] |  |  |  |  |  |  | 30.2 |  |
| Cc1cc(O)cc(O)c1 [ORCINOL] | 1.77 1/M | 16800 |  |  | 9.3 |  |  |  |
| Cc1ccccc1O [ORTHOCRESOL] | 2.89 1/M | 1300 | 1.98 | 1.98 | 10.3 |  |  |  |
| O=[N+]([O-])c1ccc(O)cc1 [P-NITROPHENOL] | 2.17 1/M | 6830 | 1.61 |  | 7.1 |  |  |  |
| CCCCCCCCCCCCCCCC(=O)O [PALMITIC ACID] |  |  |  |  |  |  | 17.3 |  |
| Oc1ccc(Cl)cc1 [PARACHLOROPHENOL] | 3.1 1/M | 797 |  |  | 9.4 |  |  |  |
| Oc1c(Cl)c(Cl)c(Cl)c(Cl)c1Cl [PENTACHLOROPHENOL] | 3.46 1/M | 346 |  |  | 5 |  |  |  |
| Oc1ccccc1 [PHENOL] |  | 1500 |  |  |  |  |  |  |
| Nc1ccccc1O [QUESTIOMYCIN B] | 1.52 1/M | 29900 | 0.57 | 0.57 | 9.7 |  |  |  |
| Oc1cccc(O)c1 [RESORCINOL] | 2.42 1/M | 3830 | 0.78 | 0.78 | 9.4 |  |  |  |
| O=C(O)c1ccccc1O [SALICYLIC ACID] |  |  |  | 2.24 |  |  |  | No inhibition |
| CCCCCCCCCCCCCCCCCC(=O)O [STEARIC ACID] |  |  |  |  |  |  | 14.2 |  |
| Cc1ccc(C(C)C)c(O)c1 [THYMOL] | 3.31 1/M | 494 |  |  | 10.7 |  |  |  |
| Oc1cc(Cl)c(Cl)cc1Cl [TRICLOFENOL] | 3.89 1/M | 128 | 3.31 | 3.72 |  |  |  |  |
| CCCCCCCCCCCCC(=O)O [TRIDECANOATE] | 3.12 1/M | 750 | 3.12 | 5.42 | 4.9 |  |  |  |
| CCCCCCCCCCC(=O)O [UNDECANOATE] | 2.35 1/M | 4470 | 2.12 | 4.42 | 4.9 |  |  |  |
| Cc1ccc(O)cc1 [p-CRESOL] | 2.44 1/M | 3640 | 1.94 |  |  |  |  |  |
